In ChEMBL document CHEMBL1125107, “Cephalosporin 3'-quinolone esters with a dual mode of action” (J Med Chem, 1990):
Converted amounts (≈) assume the structure as drawn.

Experiments:
Serratia marcescens = test: In vitro antibacterial activity was determined against Serratia marcescens 1071; format: functional
Summary of the method: (§1)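 Broth MIC determination: serial 2-fold dilutions in Mueller-Hinton broth by standard methodology; the lowest concentration inhibiting growth is reported as the MIC, in nmol/mL.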

Staphylococcus aureus [1] = test: In vitro antibacterial activity was determined against Staphylococcus aureus ATCC 29213 (inducible, low level beta-lactamase producer); format: functional
Summary of the method: (§2)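 Serial 2-fold broth dilution in Mueller-Hinton broth, run by standard methodology; read-out is the minimum inhibitory concentration (MIC).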

Enterococcus faecalis = test: In vitro antibacterial activity was determined against Enterococcus faecalis ATCC 29212; format: functional
Summary of the method: (§3)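 MIC by serial 2-fold dilution in Mueller-Hinton broth; results given as minimum inhibitory concentrations (nmol/mL).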

Streptococcus pyogenes [2] = test: In vitro antibacterial activity was determined against Streptococcus pyogenes 4; format: functional; summary of the method: as §1
Proteus mirabilis [3] = test: In vitro antibacterial activity was determined against Proteus mirabilis 90; format: functional; summary of the method: as §3
Streptococcus pneumoniae [4] = test: (§4) In vitro antibacterial activity was determined against Streptococcus pneumoniae 6301; format: functional; summary of the method: as §1
Staphylococcus aureus [5] = test: In vitro antibacterial activity was determined against Staphylococcus aureus 95 (Methicillin-resistant, high-level beta-lactamase producer); format: functional; summary of the method: as §2
Staphylococcus aureus [6] = test: In vitro antibacterial activity was determined against Staphylococcus aureus 1059B (inducible, high level beta-lactamase producer); format: functional; summary of the method: as §2
Pseudomonas aeruginosa [7] = test: In vitro antibacterial activity was determined against Pseudomonas aeruginosa 18S/H (Class Id beta-lactamase overproducer); format: functional; summary of the method: as §1
Enterobacter cloacae [8] = test: In vitro antibacterial activity was determined against Enterobacter cloacae P99 (Class Ia beta-lactamase overproducer); format: functional; summary of the method: as §3
Proteus vulgaris [9] = test: In vitro antibacterial activity was determined against Proteus vulgaris 1028BC (Class Ic beta-lactamase overproducer; format: functional; summary of the method: as §3
Citrobacter freundii = test: In vitro antibacterial activity was determined against Citrobacter freundii BS-16; format: functional; summary of the method: as §3
Escherichia coli [10] = test: In vitro antibacterial activity was determined against Escherichia coli TEM-1 (TEM-1 (class IIIa) beta-lactamase producer); format: functional; summary of the method: as §3
Pseudomonas aeruginosa [11] = test: In vitro antibacterial activity was determined against Pseudomonas aeruginosa 18S/H ( Class Id beta-lactamase overproducer); format: functional; summary of the method: as §1
Staphylococcus aureus [12] = test: In vitro antibacterial activity was determined against Staphylococcus aureus ATCC 29213 ( inducible, low level beta-lactamase producer); format: functional; summary of the method: as §1
Escherichia coli [13] = test: In vitro antibacterial activity was determined against Escherichia coli UB 1005; format: functional; summary of the method: as §3
[14] = Half life period in rat after (i.v.) administration of a dose of 20 mg/kg; format: ADME, organism-based; parameters: dose 20 mg/kg, route intravenous; settings: in vivo, iv
Summary of the method: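 Rats given 20 mg/kg iv; plasma half-life determined.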

[15] = Evaluated for its stability in Mueller-Hinton broth at 37 degrees Celsius as determined by HPLC analysis; settings: pH 6.5
Pseudomonas aeruginosa [16] = test: In vitro antibacterial activity was determined against Pseudomonas aeruginosa ATCC 27853; format: functional; summary of the method: as §1
[17] = Toxicity was determined; format: organism-based; settings: mouse, in vivo
Summary of the method: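 Acute toxicity in mice after intravenous dosing, expressed as LD50 (mg/kg iv).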

Staphylococcus aureus [18] = test: In vitro antibacterial activity was determined against Staphylococcus aureus 1059B ( inducible, high level beta-lactamase producer); format: functional; summary of the method: as §1
[19] = Evaluated for its stability in human plasma pH 6.5 at 37 degrees Celsius as determined by HPLC analysis; format: ADME
Proteus vulgaris [20] = test: In vitro antibacterial activity was determined against Proteus vulgaris 1028 BC (Class Ic beta-lactamase overproducer); format: functional; summary of the method: as §3
Proteus vulgaris [21] = test: Minimum inhibitory concentration against Proteus vulgaris 1028 BC (Class Ic beta-lactamase overproducer); format: functional; summary of the method: as §1
Escherichia coli [22] = test: Evaluated for the minimum inhibitory concentration against Escherichia coli UB 1005; format: functional; summary of the method: as §3
Staphylococcus aureus [23] = test: Minimum inhibitory concentration against Staphylococcus aureus 95 (Methicillin-resistant, high-level beta-lactamase producer); format: functional; summary of the method: as §2
Streptococcus pneumoniae [24] = test: Minimum inhibitory concentration against Streptococcus pneumoniae 6301; format: functional; summary of the method: as §1
Proteus mirabilis [25] = test: Evaluated for the minimum inhibitory concentration against Proteus mirabilis 90
Pseudomonas aeruginosa [26] = test: Evaluated for the minimum inhibitory concentration against Pseudomonas aeruginosa 18S/H (Class Id beta-lactamase overproducer); format: functional; summary of the method: as §3
Pseudomonas aeruginosa [27] = test: Minimum inhibitory concentration against Pseudomonas aeruginosa ATCC 27853; format: functional; summary of the method: as §1
Streptococcus pyogenes [28] = test: Minimum inhibitory concentration against Streptococcus pyogenes 4; format: functional; summary of the method: as §1
Pseudomonas aeruginosa [29] = test: Evaluated for the minimum inhibitory concentration against Pseudomonas aeruginosa 18S/H ( Class Id beta-lactamase overproducer); format: functional; summary of the method: as §3
Proteus vulgaris [30] = test: Evaluated for the minimum inhibitory concentration against Proteus vulgaris 1028 BC ( Class Ic beta-lactamase overproducer); format: functional; summary of the method: as §3
Proteus vulgaris [31] = test: Evaluated for the minimum inhibitory concentration against Proteus vulgaris 1028 BC ( Class Ic beta-lactamase overproducer; format: functional; summary of the method: as §3
Staphylococcus aureus [32] = test: Evaluated for the minimum inhibitory concentration against Staphylococcus aureus ATCC 29213 ( inducible, low level beta-lactamase producer); format: functional; summary of the method: as §2
Enterobacter cloacae [33] = test: Evaluated for the minimum inhibitory concentration against Enterobacter cloacae P99 ( Class Ia beta-lactamase overproducer); format: functional; summary of the method: as §3
Staphylococcus aureus [34] = test: Evaluated for the minimum inhibitory concentration against Staphylococcus aureus 1059B ( inducible, high level beta-lactamase producer); format: functional; summary of the method: as §2
Escherichia coli [35] = test: In vivo effective dose against mice infected with Escherichia coli 257; format: functional
Summary of the method: (§5)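 Mouse protection test against systemic infection, run by literature procedures; the compound was given subcutaneously, and the effective dose (ED50, mg/kg) was determined.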

Streptococcus pneumoniae [36] = test: as §4; format: functional; summary of the method: as §1; remark: listed apart in the source
Escherichia coli [37] = test: In vitro antibacterial activity was determined against Escherichia coli DC-O; format: functional; summary of the method: as §3
Streptococcus pyogenes [38] = test: In vivo effective dose against mice infected with streptococcus pyogenes 4; format: functional; summary of the method: as §5
Micrococcus luteus = test: In vitro antibacterial activity was determined against Micrococcus luteus PCI; format: functional; summary of the method: as §3

Row | Structure (SMILES) | MIC (Serratia marcescens) [µg/mL] | MIC (Staphylococcus aureus [1]) [µg/mL] | MIC (Enterococcus faecalis) [µg/mL] | MIC (Streptococcus pyogenes [2]) [µg/mL] | MIC (Proteus mirabilis [3]) [µg/mL] | MIC (Streptococcus pneumoniae [4]) [µg/mL] | MIC (Staphylococcus aureus [5]) [µg/mL] | MIC (Pseudomonas aeruginosa [7]) [µg/mL] | MIC (Enterobacter cloacae [8]) [µg/mL] | MIC (Citrobacter freundii) [µg/mL] | MIC (Escherichia coli [10]) [µg/mL] | MIC (Pseudomonas aeruginosa [16]) [µg/mL] | MIC (Staphylococcus aureus [18]) [µg/mL] | MIC (Proteus vulgaris [20]) [µg/mL] | MIC (Escherichia coli [22]) [µg/mL] | MIC (Staphylococcus aureus [23]) [µg/mL] | MIC (Streptococcus pneumoniae [24]) [µg/mL] | MIC (Pseudomonas aeruginosa [27]) [µg/mL] | MIC (Streptococcus pyogenes [28]) [µg/mL] | MIC (Pseudomonas aeruginosa [29]) [µg/mL] | other results
1 | CCn1cc(C(=O)O)c(=O)c2cc(F)c(N3CCSCC3)cc21 | 0.25 (≈ 0.743 µM) | 0.063 (≈ 0.187 µM) | 1 (≈ 2.97 µM) | 8 (≈ 23.8 µM) | 16 (≈ 47.6 µM) | 16 (≈ 47.6 µM) | 0.063 (≈ 0.187 µM) | 1 (≈ 2.97 µM) | 0.125 (≈ 0.372 µM) | 16 (≈ 47.6 µM) | 0.5 (≈ 1.49 µM) | – | – | – | – | – | – | – | – | – | MIC (Staphylococcus aureus [6]): 0.125 µg/mL (≈ 0.372 µM); MIC (Proteus vulgaris [9]): 0.5 µg/mL (≈ 1.49 µM)
2 | CCn1cc(C(=O)OCC2=C(C(=O)O)N3C(=O)[C@@H](NC(=O)COc4ccccc4)C3SC2)c(=O)c2cc3c(cc21)OCO3 (stereo partly drawn) | 1 (≈ 1.65 µM) | – | 64 (≈ 105 µM) | – | 4 (≈ 6.58 µM) | – | 4 (≈ 6.58 µM) | – | 0.5 (≈ 0.823 µM) | 2 (≈ 3.29 µM) | 1 (≈ 1.65 µM) | > 256 | 0.5 (≈ 0.823 µM) | 0.25 (≈ 0.411 µM) | – | – | – | – | – | – | MIC (Pseudomonas aeruginosa [11]): 16 µg/mL (≈ 26.3 µM); MIC (Staphylococcus aureus [12]): 0.25 µg/mL (≈ 0.411 µM); MIC (Escherichia coli [13]): 32 µg/mL (≈ 52.7 µM); half-life [14]: 0.217 h; half-life [15]: 11.2 h; LD50 [17]: > 500 mg/kg; half-life [19]: 6 h
3 | CN1CCN(c2c(F)cc3c(=O)c(C(=O)OCC4=C(C(=O)O)N5C(=O)[C@@H](NC=O)C5SC4)cn(CCF)c3c2F)CC1 (stereo partly drawn) | – | – | – | – | – | – | – | – | – | – | – | – | – | – | 32 (≈ 52.5 µM) | 32 (≈ 52.5 µM) | 0.25 (≈ 0.41 µM) | > 128 | 0.25 (≈ 0.41 µM) | – | MIC (Proteus vulgaris [21]): 0.5 µg/mL (≈ 0.82 µM); MIC (Proteus mirabilis [25]): 32 µg/mL (≈ 52.5 µM); MIC (Pseudomonas aeruginosa [26]): 64 µg/mL (≈ 105 µM)
4 | CCn1cc(C(=O)OCC2=C(C(=O)O)N3C(=O)[C@@H](NC(=O)/C(=N/OC)c4csc(N)n4)C3SC2)c(=O)c2cc(F)c(N3CCCC3)cc21 (stereo partly drawn) | – | – | – | – | – | – | – | – | – | – | – | – | – | – | 0.5 (≈ 0.715 µM) | 0.5 (≈ 0.715 µM) | < 0.008 | > 128 | 1 (≈ 1.43 µM) | 32 (≈ 45.7 µM) | MIC (Proteus vulgaris [30]): 4 µg/mL (≈ 5.72 µM)
5 | CCn1cc(C(=O)O)c(=O)c2cc(F)c(N3CCN(C=O)CC3)cc21 [4-N-FORMYL-1-PIPERAZINYL-NORFLOXACIN] | – | – | – | – | – | – | – | – | – | – | – | – | – | – | – | 1 (≈ 2.88 µM) | 8 (≈ 23 µM) | 16 (≈ 46.1 µM) | 8 (≈ 23 µM) | 2 (≈ 5.76 µM) | MIC (Proteus vulgaris [31]): 0.5 µg/mL (≈ 1.44 µM); MIC (Staphylococcus aureus [32]): 1 µg/mL (≈ 2.88 µM); MIC (Enterobacter cloacae [33]): 0.5 µg/mL (≈ 1.44 µM); MIC (Staphylococcus aureus [34]): 1 µg/mL (≈ 2.88 µM)
6 | CN1CCN(c2c(F)cc3c(=O)c(C(=O)O)cn(CCF)c3c2F)CC1 [FLEROXACIN] | 0.25 (≈ 0.677 µM) | 0.5 (≈ 1.35 µM) | 4 (≈ 10.8 µM) | 1 (≈ 2.71 µM) | 0.5 (≈ 1.35 µM) | 4 (≈ 10.8 µM) | 0.5 (≈ 1.35 µM) | 2 (≈ 5.42 µM) | 0.125 (≈ 0.338 µM) | 1 (≈ 2.71 µM) | 0.125 (≈ 0.338 µM) | 4 (≈ 10.8 µM) | 0.5 (≈ 1.35 µM) | 0.25 (≈ 0.677 µM) | – | – | – | – | – | – | ED50 (Escherichia coli [35]): 0.4 mg/kg; MIC (Streptococcus pneumoniae [36]): 9.53 µM (≈ 3.52 µg/mL); MIC (Escherichia coli [37]): 1.19 µM (≈ 0.44 µg/mL); ED50 (Streptococcus pyogenes [38]): 183 mg/kg; MIC (Micrococcus luteus): 38.2 µM (≈ 14.1 µg/mL)
